Assay: Toxicity liver stage against HepG2, at 10uM
Format: cell-based
Design: test concentration 10 uM, cell line HepG2-A16-CD81EGFP
Conditions: human, HepG2-A16-CD81EGFP cells; read-out: INHIBITION
In short: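 Uninfected HepG2-A16-CD81EGFP cells, 3 × 10^3 per well, 1536-well, plated on prespotted compound at 10 μM final, parasite-free screening media added to match infected plates; puromycin 10 μM positive, DMSO 0.5% negative; run in parallel with 48 h PbLuc assay at 37 °C, 5% CO2; viability by CellTiter-Glo luminescence, normalized to controls.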

Compound | cytotoxicity at 10 µM [%]
CCC1(CC)C(=O)NC(=O)N/C1=N/c1cccc(OC)c1 | -51.8
CC(=O)Nc1nc(-c2ccccc2)c[nH]1 | -1
CC1(C)[C@H](Cc2cc(CO)on2)C[C@@H]1NCc1ccc(CO)o1 | -12.4
CC(C)NC(=O)N1C[C@@H](F)[C@@H](OCc2nc3ccccc3o2)C1 | 8.16
CCCOc1ccc(CC2=NC(C)(CO)CO2)cc1 (stereo unspecified) | 24.8
CC(C)CNC(=O)c1nc(COc2ccc3c(c2)OCO3)no1 | 2.93
CC(C)n1ccc2ccc(C(=O)NC3CN4CCC3CC4)cc21 (stereo unspecified) | -57.4
O=C1CCCN1C(CNS(=O)(=O)C1CC1)Cc1cccc(F)c1 (stereo unspecified) | 1.49
Cc1noc(CNC(=O)CN(C)c2nc3c(C)ccc(C)c3s2)n1 | 55.7
Cc1nsc(C(=O)NCCCc2ccccc2)n1 | -0.449
CC(=O)Nc1ccc2c(c1)C1(CCOCC1)C(=O)N2c1ccsc1 | 5.56
Cc1ccc(CC(=O)N2CC[C@@H]3NC(=O)CC[C@@H]32)cc1 | 1.49
CN(C)CCN1CCOC2(CCN(c3nccs3)CC2)c2ccccc21 | -1.99
CC(C)CN1CCC2(Cc3ccccc3NC2=O)C1 (stereo unspecified) | 6.86
CCOc1cc(CNCCCn2ccnc2)cc(Cl)c1OCC | 1.82
CN(C)c1ccc(C(=O)N2CCC(c3cc4ncccc4[nH]3)CC2)cc1 | -2.32
CCN1CCCC1CNCc1cc2cc3c(cc2[nH]c1=O)OCCO3 (stereo unspecified) | 5.07
Cc1cc(N2CCC(c3n[nH]c4nccnc34)CC2)ncn1 | -25.6
C[C@H](NC(=O)C1CCCC1)c1nc2cc(-c3ccc(F)cc3)ncn2n1 | -10.9
COCC(=O)N1CCC(C(=O)c2cc(C)cnc2N)CC1 | 0.353
Cc1ccc(N2CCC(Nc3ccc4nnc(C)n4n3)CC2)nc1 | 8.56
COCCN(Cc1ccccn1)C(=O)CC1OCCc2ccsc21 (stereo unspecified) | -39
COc1ccccc1OCCNS(=O)(=O)N1CCOCC1 | 9.37

Compound | cytotoxicity at 10 µM [%]
COc1ccc(C(C)=O)cc1CN1CCn2cccc2C1C (stereo unspecified) | -6.62
CNC(=O)c1ccc(CN(C)c2ccc(C(F)(F)F)cn2)cc1 | 6.71
CCCn1nc2c(cc1=O)CN(Cc1ccccn1)CC2 | 1.53
CC(C)(O)CN1CCN(C(=O)c2cnn(-c3ccccc3F)c2)CC1 | -3.8
c1cnc2nc(N3CCCC3c3nnc4n3CCCCC4)ccc2n1 (stereo unspecified) | 4.21
CCCc1noc(CS(=O)(=O)CC(=O)NC(C)CCC)n1 (stereo unspecified) | 3.22
Cc1noc(C)c1CC(=O)NCC(C(C)C)N1CCOCC1 (stereo unspecified) | -42.7
OCc1cc2ccccc2nc1NCC1(O)CCC1 | -46.9
CN(Cc1ccc(Cl)s1)C(=O)Nc1ccc(N(C)C)nc1 | -1.73
CCN(C(=O)CCOC)C(c1ccc(Cl)cc1)c1ccccn1 (stereo unspecified) | 1.88
COc1ccc(C)cc1CC(=O)NC(CC(=O)O)c1ccc(F)cc1 (stereo unspecified) | 7.66
CC(C)COC(C)C(=O)NCc1ccc(Cn2ccnc2)cc1 (stereo unspecified) | -2.65
c1cnnc(N2CCCC(NCc3nc(C4CC4)no3)C2)c1 (stereo unspecified) | -14.6
COCCN(C)C(=O)Nc1ccc2c(ccn2CCOC)c1 | -3.83
Cc1ccc(N2CCc3ncnc(C4CC4)c3CC2)nn1 | -85
CCN(CC)C(=O)c1nc2c(s1)CCN(C(=O)Nc1ccccc1)CC2 | 12
CCN(CC)Cc1cc(=O)n2c(n1)CN(C(=O)c1ccc[nH]1)CCC2 | -112
CC(=O)N1CCC2(CC1)c1ncc(-c3cccnc3)n1CCN2C | -94
CN(Cc1cncnc1)[C@H]1CN(C(=O)c2ccc[nH]2)[C@@H]2CCCO[C@@H]21 | -107
COC(=O)CCC(=O)N1CCC2(CN(Cc3cccc(Cl)c3)C2)C1 | -62.4
O=C(Cc1ccc(F)cc1)N1CCn2c(Cn3cncn3)cnc2C1 | -67.3
O=C(NC1CCC1)C1=NOC2(CCN(Cc3ccccc3)C2)C1 (stereo unspecified) | -97.6
CN1CCC2(CC1)CN(C(=O)c1ccncc1)Cc1ccccc12 | -86.3

Compound | cytotoxicity at 10 µM [%]
Cc1ncc2c(c1-c1noc(-c3cscn3)n1)CCNC2 | -3.37
CCc1cnc(N)nc1NCCc1ccc(OC)cc1OC | 3.29
Cn1ncc(N2CCC(CNC3Cc4ccccc4C3)C2)cc1=O (stereo unspecified) | -6
Cc1cc(C(=O)N(C)Cc2ccccc2OCC(C)C)cc(=O)[nH]1 | 8.45
COCCC1(C(=O)O)CCCN(C(=O)c2cc(Cl)ccc2F)C1 (stereo unspecified) | -2.79
O=C(Cc1c[nH]c(=O)[nH]c1=O)N1CCC2(CCC(=O)N(C3CC3)C2)CC1 | -44.5
O=S1(=O)C[C@@H]2[C@H](C1)N(Cc1cc(F)cc(Cl)c1)CCN2CCO | -4.71
Cc1noc(CN(C)CC2CCCN(CCc3ccc(Cl)cc3)C2)n1 (stereo unspecified) | 3.76
CN1CCCC(CNS(=O)(=O)N2CCc3ccccc3C2)C1 (stereo unspecified) | -4.32
CCn1ccnc1-c1nccn1-c1ccccc1CN1CCOCC1 | 14.1
O=C(O)[C@@H]1CN(C2CCCC2)C[C@H]1C1CC1 | -147
N[C@@H]1c2ccccc2C2(CCN(c3cc(C(F)(F)F)ccn3)CC2)[C@H]1O | 0.106
Cc1cc(C(=O)N2C[C@H]3CCC[C@@]3(CO)C2)c2ccc(F)cc2n1 | 5.78
O[C@H]1[C@H](NCCc2cnccn2)c2ccccc2C12CCNCC2 | -7.32
CC(c1ccncn1)N(C)Cc1cc2cc3c(cc2[nH]c1=O)OCO3 (stereo unspecified) | 9.83
COc1cccc(NC(=O)NCC2CCCN(C3CCOCC3)C2)c1 (stereo unspecified) | -2.48
CC(O)Cc1cn(CC2CCN(C3CCSCC3)CC2)nn1 (stereo unspecified) | 8.88
CC(c1ccc(F)cc1)n1ccnc1-c1cc2n(n1)CCCNC2 (stereo unspecified) | 2.36
c1ccc2c(c1)CCN(c1nc(-c3ccncc3)nc3c1CCNC3)C2 | 37.3
O=C1NC(c2cccnc2)=NC12CCN(CCCc1ccccc1)CC2 | 1.68
Cc1cnc(NCc2csc(C(C)C)n2)nc1-c1cnn(C)c1 | 2.83
Cc1cc2nc(C(C)C)cc(N(C)CC3CCCN(CCO)C3)n2n1 (stereo unspecified) | 7.52
Cc1ccc(C(=O)N(C)CCCc2cnn(C)c2)cc1N1CCNC1=O | -4.39

Compound | cytotoxicity at 10 µM [%]
CCC(NC(=O)C1CCN(S(C)(=O)=O)CC1)c1ccc(C)c(C)c1 (stereo unspecified) | -8.06
COCc1cc(NCCCSc2nnc(C)s2)ncn1 | 11.6
Cc1c[nH]c(CN(C)C(C(=O)O)c2c(F)cccc2OC(C)C)n1 (stereo unspecified) | -50.6
COc1cc(CN2CCN(c3cccc(OC)c3)C(=O)C2)cc(OC)c1 | -11.7
COc1ccc(OC)c(-c2nc(CN(C)Cc3nncn3C)c(C)o2)c1 | -9.57
O=C(O)CCc1cccc(C2CCCN2Cc2ccc(F)c(F)c2)n1 (stereo unspecified) | -5.25
CCc1nc(C)c(C(=O)NCCNC(=O)c2cccs2)s1 | -1.45
O=C(CN1CCC(c2ccnn2CCO)CC1)NCc1ccco1 | 1.68
CN1CCOC(CNCc2coc(-c3cccc(F)c3)n2)C1 (stereo unspecified) | -29.3
Cc1c(C(=O)NCC2CCS(=O)(=O)C2)cnn1-c1ccccc1 (stereo unspecified) | -10.2
CCn1cnnc1CNC(=O)NC(C)c1ccccn1 (stereo unspecified) | -17.6
CNc1snc(C)c1C(=O)N1CCCC(n2cc(C)cn2)C1 (stereo unspecified) | -3.42
COc1ncccc1NC(=O)N(Cc1ccc(C)o1)C1CC1 | -1.83
c1ncn(CC2CN(Cc3csc(C4CCCC4)n3)CCO2)n1 (stereo unspecified) | -8.55
Cc1ccc(Oc2ccc(NC(=O)NCC3CCOC3)cn2)cc1C (stereo unspecified) | -5.28
Cc1cnn(C2CCCN(C(=O)c3cc(C4CC4)on3)C2)c1 (stereo unspecified) | -11.4
COCCNC(=O)Nc1ccc(-n2cncn2)c(F)c1 | -0.0868
CC(NC(=O)NCCCc1n[nH]c(N)c1C#N)c1cccs1 (stereo unspecified) | -6.8
Cc1cnn(CC2CCCCN2Cc2nc(N)c3ccccc3n2)c1 (stereo unspecified) | -7.21
CCCc1nc(CN2CCOC(CNc3cccnn3)C2)cs1 (stereo unspecified) | -6.71
Cc1cnn(CC2CN(Cc3nc4ccccc4nc3C)CCO2)c1 (stereo unspecified) | -4.02
c1csc(-c2noc(C3CNC3)n2)c1 | -5.39
Cc1noc([C@@H]2C[C@H]3OCC[C@H]3N(Cc3cc(C)c(C)o3)C2)n1 | -72.2

Compound | cytotoxicity at 10 µM [%]
CC1CCCCN1C(=O)c1nc2c(n1C(C)C)CCN(C)C2 (stereo unspecified) | 18.2
O=C1N(c2ccsc2)CCC12CCCN(CC1CC1)C2 (stereo unspecified) | -79.4
N#Cc1ccc(N2CCC3(CC2)CC(OCc2cccnc2)CO3)cc1 (stereo unspecified) | 38.8
CS(=O)(=O)N1CCC2(CCN(C(=O)c3cccnc3)CC2)C1 | 3.59
CCS(=O)(=O)N1Cc2[nH]nc(COCc3cccnc3)c2C1 | 11.9
COCC1CC2(CCN(c3cc(OC)ncn3)CC2)CN1C(C)C (stereo unspecified) | -108
CC(C)n1nc(CN2CCCC2)c2c1CN(CC1CC1)CC2 | 2.53
O=C(CC1CC1)N1CCc2ncc(Cn3cncn3)n2CC1 | -71.6
CCOCC1CN(C2CCCC2)Cc2cnn(CC3CCOCC3)c21 (stereo unspecified) | -9.13
N#Cc1cccc(CN2CCn3cc(Cn4cccn4)nc3C2)c1 | -0.501
O=C(c1cccc(F)c1)N1CCC2(CC1)CN(c1ccccn1)CCO2 | -74.1
CN1CCN(c2ncc3c(c2C(=O)O)CCN(C2CCOC2)C3)CC1 (stereo unspecified) | 6.96
Fc1cnc(N2CCCC3(CCN(Cc4cccs4)C3)C2)nc1 (stereo unspecified) | -71.1
O=C(CCC1CCCC1)N1CCCC(c2ncc3c(n2)CCNC3)C1 (stereo unspecified) | -23
Cc1ccc(CNCc2ccc(N3CCC(CO)CC3)nc2)c(C)c1 | 1.37
Cc1cnc(N2CCC3(CC2)CN(Cc2cccs2)CCO3)nc1 | 16.2
Fc1cnc(N2CCn3c(CN4CCCC4)nnc3C2)nc1 | -145
CC1N(c2cnn(C)c2)C(=O)COC12CCN(c1ncccn1)CC2 (stereo unspecified) | 0.952
CC(C)CN1C[C@@H]2C[C@H](C(=O)NCc3cccnc3)[C@H](C1)O2 | 2.5
